Measurements gathered from unrelated publications.
Compare with care: the assays were run in different laboratories.
Target: Platelet-derived growth factor receptor beta (PDGFRB, Homo sapiens, UniProt P09619)

| SMILES | read-out | technique | concentration | remaining binding [%] |
| --- | --- | --- | --- | --- |
| N#CC1(c2ccccn2)CCN(Cc2cc(C(=O)N3CCCC3)c(=O)n3ccccc23)CC1 | cell-free assay | competition with immobilised ligand | 1 µM | 86 |
| CN(c1nccc(-c2cnn3ncccc23)n1)C1CC1 | binding |  | 1 µM | 98 |
| O=C(Nc1c[nH]nc1C(=O)NC1CCNCC1)c1cc(F)cc(F)c1 | binding | competition with immobilised ligand | 1 µM | 100 |
| CCC(=N\O)/C(C)=C/c1ccc(F)cc1 | cell-free assay | competition with immobilised ligand | 1 µM | 100 |
| N[C@H]1CCN(c2nccc(-c3cnn4ncccc34)n2)C1 | binding |  | 1 µM | 93 |
| Cc1cnc(Nc2ccc(C(=O)N3CCC(N4CCCC4)CC3)cc2)nc1-c1cc2ccccc2s1 | binding | competition with immobilised ligand | 1 µM | 0.4 |
| CC(C)(C)c1ccc(-c2nc(CBr)nn2-c2cccc(O)c2)cc1 | cell-free assay | competition with immobilised ligand | 10 µM | 86 |
| Cc1cc(-n2nc(Cc3cc(F)cc(C(F)(F)F)c3)nc2C)ccc1C(N)=O | cell-free assay | competition with immobilised ligand | 1 µM | 98 |
| C[C@@H]1CCN(c2nccc(-c3cnn4ncccc34)n2)C1 | binding |  | 1 µM | 100 |
| CCN1CCN(Cc2ccc(C(=O)Nc3ccc(C)c(Oc4ccc5c(c4)CC(=O)N5)c3)cc2C(F)(F)F)CC1 | binding | competition with immobilised ligand | 1 µM | 0.85 |
| CN(C)c1nccc(-c2cnn3ncccc23)n1 | binding |  | 1 µM | 100 |
| COC(=O)Nc1nc2ccc(C(=O)c3ccccc3)cc2[nH]1 | cell-free assay | competition with immobilised ligand | 10 µM | 3.2 |
| c1cnn2ncc(-c3ccnc(N4CCC45COC5)n3)c2c1 | binding |  | 1 µM | 78 |
| N#Cc1ccccc1CSc1nnc2c(n1)[nH]c1ccccc12 | binding | competition with immobilised ligand | 10 µM | 91 |
| COc1ccc2c(c1)O[C@@H](c1ccc(OC)c(OC)c1)C[C@H]2NC(=O)C1(c2ccc3c(c2)OC(F)(F)O3)CC1 | cell-free assay | competition with immobilised ligand | 1 µM | 100 |
| COc1cnc(Nc2cccc(S(N)(=O)=O)c2)nc1N1CCN(c2ccccc2)C(=O)C1 | binding | competition with immobilised ligand | 1 µM | 94 |
| FC(F)(F)c1ccc2c(c1)nc(-c1cccnc1)n2C1CC1 | cell-free assay | competition with immobilised ligand | 1 µM | 100 |
| C[C@@H]1CN(c2ccc3ncc(-c4ccc5[nH]nc(C6CC6)c5c4)n3n2)C[C@H](C)O1 | binding | competition with immobilised ligand | 0.5 µM | 12 |
| CCOCCn1cc(C(=O)Nc2ccc(-n3nc(-c4cccnc4)cc3C(F)(F)F)cn2)ccc1=O | cell-free assay | competition with immobilised ligand | 1 µM | 88 |
| O=C(c1ccc(Nc2ncc(Cl)c(-c3ccc(Cl)s3)n2)cc1)N1CCC(N2CCCC2)CC1 | binding | competition with immobilised ligand | 1 µM | 0 |
| CC(=O)Nc1c(C(C)=O)c(=O)n(C)c2nc(-c3ccc(Cl)cc3Cl)c(-c3ccc(Cl)cc3)cc12 | cell-free assay | competition with immobilised ligand | 1 µM | 100 |
| O=C(c1ccc(Nc2ncc(Cl)c(-c3cc4ccccc4s3)n2)cc1)N1CCC(N2CCCC2)CC1 | binding | competition with immobilised ligand | 1 µM | 1.9 |
| CCN(CC)CCCCNc1ncc2cc(-c3cc(OC)cc(OC)c3)c(NC(=O)NC(C)(C)C)nc2n1 | cell-free assay | competition with immobilised ligand | 1 µM | 38 |
| CN(C)c1ncc(F)c(-c2cnn3ncccc23)n1 | binding |  | 1 µM | 100 |
| Nc1ncc2c(n1)-c1c([nH]c3ccc(C#CC4CC4)cc13)CCCC2 | binding | competition with immobilised ligand | 1 µM | 100 |
